Assay results as given in ChEMBL document CHEMBL1131510, “An endogenous sleep-inducing compound is a novel competitive inhibitor of fatty acid amide hydrolase” (Bioorg Med Chem Lett, 1998).

What was measured:
[1] = Acid dissociation constant value for the compound was determined; assay type: ADME
[2] = molecular target: T1, Fatty-acid amide hydrolase 1 (Homo sapiens, UniProt O00519); assay: Concentration required to inhibit Fatty-acid amide hydrolase (FAAH) at pH 7.0
T1 sequence (O00519 whole entry): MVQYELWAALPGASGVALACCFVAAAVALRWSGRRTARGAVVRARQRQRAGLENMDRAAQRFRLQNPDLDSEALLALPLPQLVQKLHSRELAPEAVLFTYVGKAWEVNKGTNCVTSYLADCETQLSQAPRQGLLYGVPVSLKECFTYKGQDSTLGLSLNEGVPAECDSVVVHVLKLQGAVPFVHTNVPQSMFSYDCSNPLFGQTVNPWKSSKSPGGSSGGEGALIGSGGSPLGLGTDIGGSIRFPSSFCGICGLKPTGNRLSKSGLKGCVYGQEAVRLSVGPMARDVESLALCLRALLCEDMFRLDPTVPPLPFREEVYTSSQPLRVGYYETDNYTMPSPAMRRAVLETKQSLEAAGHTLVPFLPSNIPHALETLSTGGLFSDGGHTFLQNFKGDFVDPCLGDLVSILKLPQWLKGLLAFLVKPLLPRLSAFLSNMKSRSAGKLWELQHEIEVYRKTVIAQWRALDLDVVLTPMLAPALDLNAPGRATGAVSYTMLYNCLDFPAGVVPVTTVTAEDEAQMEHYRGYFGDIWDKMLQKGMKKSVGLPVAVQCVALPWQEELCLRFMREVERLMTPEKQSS
Procedure, shortened: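 FAAH from solubilized liver plasma membrane extract, assayed at 20-22 °C at pH 7.0. Per the general assay footnote, the reaction buffer contained Tris, EDTA, glycerol and Triton X-100. Read-out was ¹⁴C-oleamide hydrolysis to oleic acid, followed by extraction, TLC separation and scintillation counting. Reaction time courses ran 10 min to 1 h. Only IC50 values are reported at this pH.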

[3] = molecular target: T1, Fatty-acid amide hydrolase 1; assay: Inhibitory concentration against Fatty-acid amide hydrolase (FAAH) at pH 9.0
Procedure, shortened: (§1)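 Hydrolysis of ¹⁴C-oleamide to oleic acid was followed over 30 s to 15 min. Product was extracted, separated by TLC and quantified by scintillation counting.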

[4] = molecular target: T1, Fatty-acid amide hydrolase 1; assay: Compound was tested for inhibitory potency against Fatty-acid amide hydrolase (FAAH) at pH 9.0; procedure, shortened: as §1
[5] = molecular target: T1, Fatty-acid amide hydrolase 1; assay: Concentration required to inhibit fatty acid amide hydrolase (FAAH) at pH 7.0
Procedure, shortened: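 Performed at pH 7.0 with solubilized liver plasma membrane extract as the FAAH source. ¹⁴C-oleamide breakdown to oleic acid was measured by extraction, TLC separation and scintillation counting. Reaction progress was monitored from 10 min to 1 h, and only IC50 values were derived.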

| pKa [1] | IC50 [3] | Ki [4] | IC50 [5] | SMILES | IC50 [2] |
| --- | --- | --- | --- | --- | --- |
| 9 | > 100000 nM |  |  | CCCCCCCCC(=O)CC(C)=O |  |
|  | 2900 nM | 1100 nM | 700 nM | CCCCCC[C@@H](C)OC(=O)CC(=O)CCl |  |
|  | > 100000 nM |  |  | CCCCCC[C@@H](C)OC(=O)CC(=O)CC |  |
| 10.5 | > 100000 nM |  |  | CCCCCC[C@H](C)OC(=O)CC(C)=O |  |
|  | > 100000 nM |  |  | CCCCCC[C@@H](C)OC(=O)CC(O)CBr (stereo partly drawn) |  |
|  | > 100000 nM |  |  | CCCCCC[C@@H](C)OC(=O)CC(=O)CCC |  |
|  | 600 nM | 190 nM | 2500 nM | CCCCCCCC/C=C\CCCCOC(=O)CC(=O)CBr |  |
|  | 1500 nM | 550 nM |  | CCCCCCCOC(=O)CC(=O)CBr | 2100 nM |
|  | 1000 nM | 390 nM | 5300 nM | CCCCCCCC/C=C\CCCCCCCC(=O)CBr |  |

| SMILES | pKa [1] | IC50 [3] | Ki [4] | IC50 [5] | IC50 [2] |
| --- | --- | --- | --- | --- | --- |
| CCCCCC[C@@H](C)OC(=O)CC(=O)CBr | 8.5 | 2600 nM | 800 nM |  | 3100 nM |
| CCCCCCCC/C=C\CCCCCCCC(=O)C(F)(F)F |  | 600 nM | 250 nM | 9900 nM |  |
| CCCCCC[C@H](C)OC(=O)CC(=O)CBr |  | 4000 nM | 1100 nM |  |  |
